V-ATPase pH = yeast V-ATPase proton transport regulation by pHLuorin | S. cerevisiae, pHLuorin cytosolic pH fluorescence | response, % at 10 µM | 350,000 tested, 0.37% active | AID 504577; in the data active means response mostly above about 7.3%, no sharp cut-off; inactive means mostly below about 5.4%; further: actives read high
Dynein transport = blocks dynein driven cargo transport along microtubules | 3617.4 mouse cells, GR-EGFP nuclear translocation imaging; test concentration mostly 20 µM; stimulated with dexamethasone, 1 µM; active compounds read low | z-score, hits read low | 220,000 tested, 0.47% active;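 active means plate z-score of nuclear minus cytoplasmic receptor signal below a set negative limit, without overly bright fluorescence or cell loss, cut at about -3.5 in these data, passing the limit was not always enough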;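 further: z-score of nuclear minus cytoplasmic ring GR-EGFP intensity difference per well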
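Buffer or medium: tet-free, stripped-serum medium; reagent: dexamethasone at 1.0 µM final, 30 min; incubation: 48 h induction, 1 h compound, 30 min dex at 37 °C; measured by: formaldehyde fixation, Hoechst nuclear stain, 10x automated fluorescence imaging; read-out: nuclear-to-cytoplasmic GR-EGFP distribution per well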
ABCB6 inh 2 = inhibitors of human ABC transporter ABCB6 | Q9NP58 | K562-ABCB6 porphyrin accumulation, flow cytometry, 1 h; active compounds read low | fluorescence ratio to DMSO, % at 10 µM | 360,000 tested, 0.19% active | AID 602162;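 active means fluorescence ratio to DMSO below 75%, the collection mean minus 3 SD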;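 further: signal is porphyrin accumulated inside mitochondria; lower ratio means ABCB6 inhibition with less porphyrin fluorescence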
pCIP destab = p/CIP protein destabilization | Q05BA5 | F442A p/CIP-EGFP cells, EGFP fluorescence, 16 h | decrease of EGFP signal, % at 10 µM | 290,000 tested, 0.01% active | AID 1984;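 active means EGFP signal decrease of at least 30% at 10 µM or well 3 SD below plate mean, unless failing retest; inactive means the rest, including hits failing retest or dose response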
Target sequence (Q05BA5 1-1403): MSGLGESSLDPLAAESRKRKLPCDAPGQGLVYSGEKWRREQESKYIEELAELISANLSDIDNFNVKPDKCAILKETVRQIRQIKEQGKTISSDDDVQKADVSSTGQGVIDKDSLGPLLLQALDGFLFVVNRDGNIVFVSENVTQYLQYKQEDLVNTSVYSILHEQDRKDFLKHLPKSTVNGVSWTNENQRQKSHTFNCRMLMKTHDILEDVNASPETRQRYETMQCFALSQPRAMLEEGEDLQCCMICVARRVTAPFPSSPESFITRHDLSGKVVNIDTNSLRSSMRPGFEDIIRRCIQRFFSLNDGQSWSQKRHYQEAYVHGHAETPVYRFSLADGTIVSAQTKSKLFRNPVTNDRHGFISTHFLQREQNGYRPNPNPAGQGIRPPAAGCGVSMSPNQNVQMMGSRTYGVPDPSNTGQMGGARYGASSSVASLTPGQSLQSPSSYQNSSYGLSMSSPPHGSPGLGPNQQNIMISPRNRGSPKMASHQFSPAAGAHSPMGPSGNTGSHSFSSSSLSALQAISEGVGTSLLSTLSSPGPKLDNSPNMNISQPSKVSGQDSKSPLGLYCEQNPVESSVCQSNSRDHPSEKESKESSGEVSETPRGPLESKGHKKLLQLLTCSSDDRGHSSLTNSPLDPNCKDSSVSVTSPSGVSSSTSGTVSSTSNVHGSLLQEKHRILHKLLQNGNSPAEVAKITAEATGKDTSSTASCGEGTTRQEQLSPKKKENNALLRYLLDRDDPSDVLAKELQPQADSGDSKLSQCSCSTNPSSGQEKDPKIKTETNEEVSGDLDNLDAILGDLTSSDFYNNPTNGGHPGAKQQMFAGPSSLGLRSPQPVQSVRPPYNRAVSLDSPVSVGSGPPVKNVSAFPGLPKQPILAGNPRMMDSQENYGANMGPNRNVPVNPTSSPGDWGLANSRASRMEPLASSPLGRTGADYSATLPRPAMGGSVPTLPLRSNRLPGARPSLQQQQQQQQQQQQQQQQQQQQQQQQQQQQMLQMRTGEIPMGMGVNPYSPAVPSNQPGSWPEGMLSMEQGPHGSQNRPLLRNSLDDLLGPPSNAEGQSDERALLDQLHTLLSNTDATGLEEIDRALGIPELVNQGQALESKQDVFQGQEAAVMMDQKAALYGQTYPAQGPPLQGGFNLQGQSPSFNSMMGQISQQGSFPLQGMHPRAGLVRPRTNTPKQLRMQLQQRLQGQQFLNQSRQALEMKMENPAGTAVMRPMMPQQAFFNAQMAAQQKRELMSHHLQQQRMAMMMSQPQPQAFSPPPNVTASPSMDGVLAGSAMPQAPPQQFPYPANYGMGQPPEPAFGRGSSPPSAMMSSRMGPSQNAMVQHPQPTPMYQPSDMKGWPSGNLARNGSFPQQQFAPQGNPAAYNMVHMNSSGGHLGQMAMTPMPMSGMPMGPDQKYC
Cl transport mod = KCC2 (human) Cl- transport modulation; Q9H2X9; KCC2 cells, thallium flux FluoZin-2 fluorescence; B-score of Tl+ flux slope (higher = more flux/activation; lower = inhibition) at 10 µM; 190,000 tested, 2.2% active; AID 1456;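 active means thallium flux slope and its plate-corrected score both differing from the plate sample mean at a set confidence after two filtering rounds, in either direction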;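 further: slope of fluorescence scaled to starting intensity during 10 to 20 s after thallium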
ABCB6 blocker 1 = inhibitors of human ABC transporter ABCB6; shares compounds with ABCB6 inh 2; K562-ABCB6 porphyrin accumulation, flow cytometry, 1 h; active compounds read low; ratio response (% of DMSO), % at 10 µM; 700 tested, under 10 active; AID 602430;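 active means repeat-averaged ratio response below 75% of DMSO, the collection mean minus 3 SD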;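 further: median porphyrin fluorescence at 575 nm with 488 nm excitation from mitochondria; lower ratio means less porphyrin signal so ABCB6 inhibition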
K562 vector FC = effect in K562 cells lacking ABCB6, counter-screen; shares compounds with ABCB6 inh 2; K562 empty-vector cells, flow cytometry fluorescence, 1 h; percent response (fluorescence), % at 100 µM; 25 tested, under 10 active; AID 624484;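 active means compounds whose half-maximal effective concentration is below 100 µM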
Hits are given with their value. Only a selection was taken, and hits are over-represented in it overall.

What do the screens show for `CC(=O)Nc1ccc(NC(=O)c2nc(S(=O)(=O)Cc3ccccc3)ncc2Cl)cc1`?
V-ATPase pH: inactive; ABCB6 inh 2: 70.0; pCIP destab: inactive; K562 vector FC: inactive

How did CCOc1ccc(C2=Nn3c(nnc3-c3ccco3)SC2)cc1 do in these assays?
V-ATPase pH: inactive; Dynein transport: inactive; ABCB6 inh 2: inactive; pCIP destab: inactive; Cl transport mod: inactive

Results for CC1(C(=O)NS(=O)(=O)c2ccccc2Cl)CCN1C(=O)C1(c2ccc(Cl)cc2)CC1 (stereo not given) ?
ABCB6 inh 2: inactive; ABCB6 blocker 1: inactive

What do the screens show for `CCCCOCCCNCc1cccn1CCN1CCOCC1`?
V-ATPase pH: inactive; ABCB6 inh 2: 66.0; pCIP destab: inactive; ABCB6 blocker 1: inactive

What do the screens show for `Cc1ccc(NS(=O)(=O)c2ccc(C(=O)NCCCN3CCCC3=O)cc2)cc1`?
V-ATPase pH: inactive; ABCB6 inh 2: inactive

Results for CC(C)(C)c1ccc(Cn2nnc3c(=O)[nH]c(C4CCN(C(=O)c5ccco5)CC4)nc32)cc1 ?
V-ATPase pH: inactive; ABCB6 inh 2: inactive; pCIP destab: inactive; ABCB6 blocker 1: inactive

What do the screens show for `CCOC(=O)c1cc(S(=O)(=O)N2CCCC2)cn1C`?
V-ATPase pH: inactive; ABCB6 inh 2: inactive; pCIP destab: inactive

How did O=C(Cc1cccs1)N1CCC(c2nc3c(nnn3Cc3ccccc3)c(=O)[nH]2)CC1 do in these assays?
V-ATPase pH: inactive; Dynein transport: inactive; ABCB6 inh 2: inactive; pCIP destab: inactive; ABCB6 blocker 1: inactive

How did Cc1ccc(OCC(=O)NC(=S)Nc2ccc(Br)c(C)n2)cc1 do in these assays?
V-ATPase pH: inactive; Dynein transport: inactive; ABCB6 inh 2: inactive; pCIP destab: inactive

Results for Cc1ccc(-n2c(C(C)n3nc(C)c([N+](=O)[O-])c3C)n[nH]c2=S)cc1 (stereo not given) ?
V-ATPase pH: inactive; Dynein transport: inactive; ABCB6 inh 2: 61.0; pCIP destab: inactive; Cl transport mod: inactive; ABCB6 blocker 1: inactive

How did O=C(c1ccco1)N1CCC(c2nc3c(nnn3Cc3c(Cl)cccc3Cl)c(=O)[nH]2)CC1 do in these assays?
V-ATPase pH: inactive; ABCB6 inh 2: inactive; pCIP destab: inactive; ABCB6 blocker 1: inactive

What do the screens show for `CN(C)S(=O)(=O)c1cccc(NC(=S)Nc2cc(Cl)cc(Cl)c2)c1`?
V-ATPase pH: inactive; Dynein transport: inactive; ABCB6 inh 2: inactive; pCIP destab: inactive; Cl transport mod: inactive

Results for O=C(NNc1nc(-c2ccccc2)cs1)c1ccc(F)cc1 ?
V-ATPase pH: inactive; Dynein transport: inactive; ABCB6 inh 2: inactive; pCIP destab: inactive; Cl transport mod: inactive

How did CCc1nnc(NC(=O)c2nc(S(=O)(=O)Cc3ccccc3)ncc2Cl)s1 do in these assays?
V-ATPase pH: inactive; ABCB6 inh 2: inactive; pCIP destab: inactive; K562 vector FC: inactive

Results for O=C(Nc1cccc(OC(F)(F)F)c1)C1Cc2c(-c3ccc4c(c3)OCO4)ccnc2O1 (stereo not given) ?
ABCB6 inh 2: inactive; ABCB6 blocker 1: inactive

What do the screens show for `Cn1c(=O)c2c(ncn2CC(=O)N(Cc2ccccc2)c2ccccn2)n(C)c1=O`?
V-ATPase pH: inactive; Dynein transport: inactive; ABCB6 inh 2: 71; pCIP destab: inactive; ABCB6 blocker 1: inactive

How did Cc1nnc(NC(=O)c2nc(S(=O)(=O)Cc3ccccc3C)ncc2Cl)s1 do in these assays?
V-ATPase pH: inactive; ABCB6 inh 2: inactive; pCIP destab: inactive; K562 vector FC: inactive

What do the screens show for `Cc1ccc(C)c(OCc2cc(C(=O)NC3CCN(Cc4ccccc4)CC3)no2)c1`?
V-ATPase pH: inactive; ABCB6 inh 2: inactive; pCIP destab: inactive

Results for O=C(COC(=O)c1ncc(Cl)c(Cl)c1Cl)c1ccc(Cl)s1 ?
V-ATPase pH: inactive; Dynein transport: inactive; ABCB6 inh 2: 72; pCIP destab: inactive; Cl transport mod: inactive; ABCB6 blocker 1: inactive

What do the screens show for `O=C(NCc1ccc2c(c1)OCO2)c1ccc(CS(=O)Cc2cccc(Cl)c2)o1` (stereo not given)?
V-ATPase pH: inactive; ABCB6 inh 2: inactive; pCIP destab: inactive

What do the screens show for `CCCC(C)NC(=O)Cc1ccccc1` (stereo not given)?
V-ATPase pH: inactive; Dynein transport: inactive; ABCB6 inh 2: inactive; pCIP destab: inactive

What do the screens show for `COc1cc(Cn2c(=O)c3c(OC)c(C)cnc3n(C)c2=O)cc(OC)c1`?
V-ATPase pH: inactive; ABCB6 inh 2: inactive; pCIP destab: inactive

Results for CCCC(=O)O[C@@H]1C[C@@H](C)N(C(=O)c2ccccc2)c2ccc(C)cc21 ?
V-ATPase pH: inactive; Dynein transport: inactive; ABCB6 inh 2: 72.0; pCIP destab: inactive; Cl transport mod: inactive; ABCB6 blocker 1: inactive

What do the screens show for `CCc1nc2ccc(C(=O)Nc3ccc(OC)c(OC)c3)cn2c1N(C)C(=O)Cc1ccccc1`?
ABCB6 inh 2: inactive

Results for O=S(=O)(NCC1CCCO1)c1cc(Cl)ccc1Br (stereo not given) ?
V-ATPase pH: inactive; Dynein transport: inactive; ABCB6 inh 2: 24.0; pCIP destab: inactive; Cl transport mod: inactive; ABCB6 blocker 1: inactive

Results for O=C(NCc1ccccn1)c1ccccc1OCc1ccccc1Cl ?
V-ATPase pH: inactive; ABCB6 inh 2: inactive

What do the screens show for `COc1ccc(-c2nc(Cn3c(SCc4ccccc4F)nc4ccncc43)c(C)o2)cc1`?
V-ATPase pH: inactive; Dynein transport: inactive; ABCB6 inh 2: inactive; pCIP destab: inactive; Cl transport mod: inactive

How did O=C(c1ccc(COc2ccc(Cl)cc2)o1)N1N=C(C(F)F)CC1(O)C(F)F (stereo not given) do in these assays?
V-ATPase pH: inactive; Dynein transport: inactive; ABCB6 inh 2: inactive; pCIP destab: inactive; Cl transport mod: inactive; ABCB6 blocker 1: inactive

What do the screens show for `CC1(C(=O)NS(=O)(=O)c2cccs2)CCN1C(=O)C1(c2ccc(Cl)cc2)CCC1` (stereo not given)?
ABCB6 inh 2: inactive; ABCB6 blocker 1: inactive

What do the screens show for `O=C(CSc1nc2c(c(=O)[nH]1)CCCC2)Nc1ccc(Cl)cc1F`?
V-ATPase pH: inactive; Dynein transport: inactive; ABCB6 inh 2: 70; pCIP destab: inactive; Cl transport mod: inactive; ABCB6 blocker 1: inactive

What do the screens show for `CC(C)c1nnc(NC(=O)c2nc(S(=O)(=O)Cc3ccc(F)cc3)ncc2Cl)s1`?
V-ATPase pH: inactive; ABCB6 inh 2: inactive; pCIP destab: inactive; K562 vector FC: inactive

How did Cc1cc(NC(=O)c2cccc(S(=O)(=O)N3CCCCCC3)c2)no1 do in these assays?
V-ATPase pH: inactive; Dynein transport: inactive; ABCB6 inh 2: 70; pCIP destab: inactive; Cl transport mod: inactive; ABCB6 blocker 1: inactive

Screening data deposited in PubChem BioAssay by several laboratories.
